Tested on: U2OS
Experiment: Multiplex assay against U2OS
Type: toxicity, cell-based
Details: human
Method in brief: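 Four dyes were applied at seeding to live cells: Hoechst33342, BioTracker Green Microtubule Cytoskeleton Dye, MitoTracker Red and Annexin V Alexa Fluor 680. Imaging after compound addition used a CQ1 microscope at 37°C and 5% CO2. CellPathfinder machine-learning gating then sorted cells into Hoechst high-intensity objects or normal cells, normal cells into healthy, pyknosed or fragmented nuclei, and pyknosed cells into mitotic or apoptotic, with tubulin, mitochondrial-mass and membrane-permeability phenotypes given as per cents of healthy-nucleus cells.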

[1] = 12 h, 1 µM, compound concentration 1 uM, replicate 1
[2] = 12 h, 1 µM, compound concentration 1 uM, replicate 2
[3] = 12 h, 10 µM, compound concentration 10 uM, replicate 1
[4] = 12 h, 10 µM, compound concentration 10 uM, replicate 2
[5] = 24 h, 1 µM, compound concentration 1 uM, replicate 1
[6] = 24 h, 1 µM, compound concentration 1 uM, replicate 2
[7] = 24 h, 10 µM, compound concentration 10 uM, replicate 1
[8] = 24 h, 10 µM, compound concentration 10 uM, replicate 2
[9] = 48 h, 1 µM, compound concentration 1 uM, replicate 1
[10] = 48 h, 1 µM, compound concentration 1 uM, replicate 2
[11] = 48 h, 10 µM, compound concentration 10 uM, replicate 1
[12] = 48 h, 10 µM, compound concentration 10 uM, replicate 2

N#Cc1c(N)nc(SCc2csc(-c3ccc(Cl)cc3)n2)c(C#N)c1-c1ccc(OCCO)cc1 [CAPADENOSON]
Population Apoptotic (%) [1]: 78% | Population Fragmented Nuclei (%) [1]: 25% | Population Healthy Nuclei (%) [1]: 65% | Population Hoechst High Intensity Objects (%) [1]: 5% | Population Membrane Permeable-Phenotype (%) [1]: 14% | Population Mitochondria Different-Phenotype (%) [1]: 4% | Population Mitotic Cells (%) [1]: 21% | Population Normal (%) [1]: 94% | Population Pyknosed Nuclei (%) [1]: 8% | Population Tubulin-Different-Phenotype (%) [1]: 10% | Total Cell Count [1]: 236 | Population Apoptotic (%) [2]: 80% | Population Fragmented Nuclei (%) [2]: 18% | Population Healthy Nuclei (%) [2]: 75% | Population Hoechst High Intensity Objects (%) [2]: 1% | Population Membrane Permeable-Phenotype (%) [2]: 5% | Population Mitochondria Different-Phenotype (%) [2]: 2% | Population Mitotic Cells (%) [2]: 20% | Population Normal (%) [2]: 98% | Population Pyknosed Nuclei (%) [2]: 6% | Population Tubulin-Different-Phenotype (%) [2]: 1% | Total Cell Count [2]: 150 | Population Apoptotic (%) [3]: 64% | Population Fragmented Nuclei (%) [3]: 35% | Population Healthy Nuclei (%) [3]: 40% | Population Hoechst High Intensity Objects (%) [3]: 5% | Population Membrane Permeable-Phenotype (%) [3]: 70% | Population Mitochondria Different-Phenotype (%) [3]: 37% | Population Mitotic Cells (%) [3]: 35% | Population Normal (%) [3]: 94% | Population Pyknosed Nuclei (%) [3]: 24% | Population Tubulin-Different-Phenotype (%) [3]: 65% | Total Cell Count [3]: 255 | Population Apoptotic (%) [4]: 68% | Population Fragmented Nuclei (%) [4]: 24% | Population Healthy Nuclei (%) [4]: 56% | Population Hoechst High Intensity Objects (%) [4]: 0% | Population Membrane Permeable-Phenotype (%) [4]: 49% | Population Mitochondria Different-Phenotype (%) [4]: 61% | Population Mitotic Cells (%) [4]: 31% | Population Normal (%) [4]: 99% | Population Pyknosed Nuclei (%) [4]: 18% | Population Tubulin-Different-Phenotype (%) [4]: 70% | Total Cell Count [4]: 102 | Population Apoptotic (%) [5]: 87% | Population Fragmented Nuclei (%) [5]: 23% | Population Healthy Nuclei (%) [5]: 64% | Population Hoechst High Intensity Objects (%) [5]: 3% | Population Membrane Permeable-Phenotype (%) [5]: 9% | Population Mitochondria Different-Phenotype (%) [5]: 4% | Population Mitotic Cells (%) [5]: 12% | Population Normal (%) [5]: 96% | Population Pyknosed Nuclei (%) [5]: 12% | Population Tubulin-Different-Phenotype (%) [5]: 6% | Total Cell Count [5]: 263 | Population Apoptotic (%) [6]: 61% | Population Fragmented Nuclei (%) [6]: 16% | Population Healthy Nuclei (%) [6]: 71% | Population Hoechst High Intensity Objects (%) [6]: 0% | Population Membrane Permeable-Phenotype (%) [6]: 5% | Population Mitochondria Different-Phenotype (%) [6]: 2% | Population Mitotic Cells (%) [6]: 38% | Population Normal (%) [6]: 99% | Population Tubulin-Different-Phenotype (%) [6]: 2% | Total Cell Count [6]: 176 | Population Apoptotic (%) [7]: 71% | Population Fragmented Nuclei (%) [7]: 36% | Population Healthy Nuclei (%) [7]: 37% | Population Hoechst High Intensity Objects (%) [7]: 5% | Population Membrane Permeable-Phenotype (%) [7]: 47% | Population Mitochondria Different-Phenotype (%) [7]: 38% | Population Mitotic Cells (%) [7]: 28% | Population Normal (%) [7]: 94% | Population Pyknosed Nuclei (%) [7]: 26% | Population Tubulin-Different-Phenotype (%) [7]: 47% | Total Cell Count [7]: 253 | Population Apoptotic (%) [8]: 69% | Population Fragmented Nuclei (%) [8]: 25% | Population Healthy Nuclei (%) [8]: 49% | Population Hoechst High Intensity Objects (%) [8]: 2% | Population Membrane Permeable-Phenotype (%) [8]: 34% | Population Mitochondria Different-Phenotype (%) [8]: 58% | Population Mitotic Cells (%) [8]: 30% | Population Normal (%) [8]: 97% | Population Pyknosed Nuclei (%) [8]: 24% | Population Tubulin-Different-Phenotype (%) [8]: 60% | Total Cell Count [8]: 95 | Population Apoptotic (%) [9]: 80% | Population Fragmented Nuclei (%) [9]: 23% | Population Healthy Nuclei (%) [9]: 67% | Population Hoechst High Intensity Objects (%) [9]: 3% | Population Membrane Permeable-Phenotype (%) [9]: 9% | Population Mitochondria Different-Phenotype (%) [9]: 6% | Population Mitotic Cells (%) [9]: 20% | Population Normal (%) [9]: 96% | Population Pyknosed Nuclei (%) [9]: 8% | Population Tubulin-Different-Phenotype (%) [9]: 6% | Total Cell Count [9]: 355 | Population Apoptotic (%) [10]: 84% | Population Fragmented Nuclei (%) [10]: 12% | Population Healthy Nuclei (%) [10]: 79% | Population Hoechst High Intensity Objects (%) [10]: 0% | Population Membrane Permeable-Phenotype (%) [10]: 6% | Population Mitochondria Different-Phenotype (%) [10]: 3% | Population Mitotic Cells (%) [10]: 15% | Population Normal (%) [10]: 99% | Population Tubulin-Different-Phenotype (%) [10]: 5% | Total Cell Count [10]: 220 | Population Apoptotic (%) [11]: 86% | Population Fragmented Nuclei (%) [11]: 44% | Population Healthy Nuclei (%) [11]: 30% | Population Hoechst High Intensity Objects (%) [11]: 5% | Population Membrane Permeable-Phenotype (%) [11]: 46% | Population Mitochondria Different-Phenotype (%) [11]: 31% | Population Mitotic Cells (%) [11]: 13% | Population Normal (%) [11]: 94% | Population Pyknosed Nuclei (%) [11]: 25% | Population Tubulin-Different-Phenotype (%) [11]: 37% | Total Cell Count [11]: 285 | Population Apoptotic (%) [12]: 66% | Population Fragmented Nuclei (%) [12]: 30% | Population Healthy Nuclei (%) [12]: 49% | Population Hoechst High Intensity Objects (%) [12]: 4% | Population Membrane Permeable-Phenotype (%) [12]: 45% | Population Mitochondria Different-Phenotype (%) [12]: 45% | Population Mitotic Cells (%) [12]: 33% | Population Normal (%) [12]: 95% | Population Pyknosed Nuclei (%) [12]: 20% | Population Tubulin-Different-Phenotype (%) [12]: 50% | Total Cell Count [12]: 109

— ChEMBL document CHEMBL5058577, “EUbOPEN Chemogenomics Library 2 (Multiplex)” (2022)
